This is an account of results in ChEMBL document CHEMBL1126564, “Synthesis and antimicrobial evaluation of a series of 7-[3-amino (or aminomethyl)-4-aryl (or cyclopropyl)-1-pyrrolidinyl]-4-quinolone- and -1,8-naphthyridone-3-carboxylic acids” (1993).

Common to all, as to type: functional
One experiment has as its system Escherichia coli. Nature of the experiment: Minimum inhibitory concentration against Escherichia coli Vogel. The procedure, abridged:
(§1)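 Standard microdilution method against a panel of five Gram-negative and five Gram-positive bacterial strains. The MIC (µg/mL) was recorded for each strain.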

In the next experiment the test system is Enterococcus faecalis. The experiment is described as follows: Minimum inhibitory concentration against […] MGH-2. The procedure, abridged: as §1
The next experiment deals with Enterobacter cloacae. The experiment is described as follows: Minimum inhibitory concentration against […] MA-2646. The procedure, abridged: as §1
The next experiment relates to Klebsiella pneumoniae. The experiment is described as follows: Minimum inhibitory concentration against Klebsiella pneumoniae MGH-2. The procedure, abridged: as §1
Experiment [1] is filed under the species Mus musculus. Nature of the experiment: Median protective dose determined in acute lethal system infection caused by Escherichia coli vogel in CD-1 mice (single dose perorally). Conditions: po, read-out: PD50. In short, it runs like this:
(§2)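 Acute lethal systemic infection in female Charles River CD-1 mice; compound given once, orally (po) or subcutaneously (sc), at the time of challenge. Median protective dose (PD50, mg/kg) derived from survival.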

The subject of experiment [2] is Mus musculus. Nature of the experiment: Median protective dose determined in acute lethal system infection caused by Escherichia coli vogel in CD-1 mice (single dose sc). To be noted: read-out: PD50. In short, it runs like this:
as §2

For experiment [3], the system named is Mus musculus. Nature of the experiment: Median protective dose determined in acute lethal system infection caused by Streptococcus pyogenes C-203 in CD-1 mice (single dose sc). To be noted: read-out: PD50. The procedure, abridged: as §2
In the next experiment the test system is Pseudomonas aeruginosa. The experiment is described as follows: Minimum inhibitory concentration against Pseudomonas aeruginosa UI-18. In short, it runs like this: as §1
Another experiment concerns Providencia rettgeri. The experiment is described as follows: Minimum inhibitory concentration against Providencia rettgeri M-1771. The procedure, abridged:
as §1

A further experiment relates to Streptococcus pneumoniae. The experiment is described as follows: Minimum inhibitory concentration against Streptococcus pneumoniae SV-1. The procedure, abridged:
as §1

For experiment [4], the system named is Staphylococcus aureus. Nature of the experiment: Minimum inhibitory concentration against Staphylococcus aureus H-228. In short, it runs like this:
as §1

The test system of another experiment is Streptococcus pyogenes. The experiment is described as follows: Minimum inhibitory concentration against Streptococcus pyogenes C-203. In short, it runs like this:
as §1

The species named for experiment [5] is Mus musculus. The experiment is described as follows: Median protective dose determined in acute lethal system infection caused by Streptococcus pyogenes C-203 in CD-1 mice (single dose perorally). Conditions: po, read-out: PD50. The procedure, abridged: as §2
For experiment [6], the system named is Staphylococcus aureus. Nature of the experiment: Minimum inhibitory concentration against Staphylococcus aureus UC-76. In short, it runs like this: as §1
Where [7] appears, read: Escherichia coli, read-out: MIC.
Setting [8] is: Enterococcus faecalis, read-out: MIC.
[9] abbreviates: Enterobacter cloacae, read-out: MIC.
[10] abbreviates: Klebsiella pneumoniae, read-out: MIC.
Setting [11] is: Pseudomonas aeruginosa, read-out: MIC.
Setting [12] is: Providencia rettgeri, read-out: MIC.
[13] abbreviates: Streptococcus pneumoniae, read-out: MIC.
The mark [14] stands for this setting: Staphylococcus aureus, read-out: MIC.
Where [15] appears, read: Streptococcus pyogenes, read-out: MIC.

Values after ≈ are worked out from the molar mass of the structure shown.

With `COc1ccccc1C1CN(c2nc3c(cc2F)c(=O)c(C(=O)O)cn3C2CC2)CC1N` (stereo in doubt), the MIC against Escherichia coli was 0.2 µg/mL (≈ 0.456 µM); in the experiment with Enterococcus faecalis it was 0.2 µg/mL (≈ 0.456 µM); in the experiment on Enterobacter cloacae it was 0.2 µg/mL (≈ 0.456 µM); in the experiment on Klebsiella pneumoniae, 0.4 µg/mL (≈ 0.912 µM); against Pseudomonas aeruginosa, 3.1 µg/mL (≈ 7.07 µM); with Providencia rettgeri it was 0.8 µg/mL (≈ 1.82 µM). Further, the MIC stood at 0.1 µg/mL (≈ 0.228 µM) against Streptococcus pneumoniae, 0.1 µg/mL (≈ 0.228 µM) in the experiment with Staphylococcus aureus [4], 0.2 µg/mL (≈ 0.456 µM) against Streptococcus pyogenes and 0.05 µg/mL (≈ 0.114 µM) against Staphylococcus aureus [6]. Further, the ED50 in the experiment filed under Mus musculus [1] came out at 37 mg/kg; with Mus musculus [2], 28 mg/kg; in the experiment with Mus musculus [3], 22 mg/kg; in the experiment listed under Mus musculus [5], 44 mg/kg.

Consider `NC1CN(c2c(F)cc3c(=O)c(C(=O)O)cn(C4CC4)c3c2F)CC1c1ccccc1` (trans isomer), for which the MIC stood at 0.025 µg/mL (≈ 0.0588 µM) in the experiment with Escherichia coli (setting [7]); 0.1 µg/mL (≈ 0.235 µM) in the experiment with Enterococcus faecalis (setting [8]); 0.025 µg/mL (≈ 0.0588 µM) in the experiment with Enterobacter cloacae (setting [9]); 0.05 µg/mL (≈ 0.118 µM) with Klebsiella pneumoniae (setting [10]); 0.8 µg/mL (≈ 1.88 µM) with Pseudomonas aeruginosa (setting [11]); 0.1 µg/mL (≈ 0.235 µM) in the experiment on Providencia rettgeri (setting [12]). The MIC with Streptococcus pneumoniae (setting [13]) amounted to 0.1 µg/mL (≈ 0.235 µM); in the experiment on Staphylococcus aureus [4] (setting [14]) it was 0.025 µg/mL (≈ 0.0588 µM); in the experiment with Streptococcus pyogenes (setting [15]) it was 0.1 µg/mL (≈ 0.235 µM); with Staphylococcus aureus [6] (setting [14]), 0.013 µg/mL (≈ 0.0306 µM). Moreover, the ED50 in the experiment filed under Mus musculus [1] came out at 15.5 mg/kg; with Mus musculus [2], 7 mg/kg; in the experiment on Mus musculus [3] it was 1.6 mg/kg; in the experiment listed under Mus musculus [5] it was 10 mg/kg.

As to `NC1CN(c2c(F)cc3c(=O)c(C(=O)O)cn(C4CC4)c3c2F)CC1c1ccc(F)cc1` (trans isomer), the MIC in the experiment with Escherichia coli (setting [7]) was determined as 0.1 µg/mL (≈ 0.226 µM); in the experiment with Enterococcus faecalis (setting [8]), 0.1 µg/mL (≈ 0.226 µM); in the experiment with Enterobacter cloacae (setting [9]), 0.1 µg/mL (≈ 0.226 µM); with Klebsiella pneumoniae (setting [10]) it was 0.1 µg/mL (≈ 0.226 µM); with Pseudomonas aeruginosa (setting [11]), 1.6 µg/mL (≈ 3.61 µM); in the experiment on Providencia rettgeri (setting [12]), 0.2 µg/mL (≈ 0.451 µM). Also, the MIC is 0.1 µg/mL (≈ 0.226 µM) in the experiment on Streptococcus pneumoniae (setting [13]), 0.025 µg/mL (≈ 0.0564 µM) in the experiment on Staphylococcus aureus [4] (setting [14]), 0.1 µg/mL (≈ 0.226 µM) with Streptococcus pyogenes (setting [15]) and 0.013 µg/mL (≈ 0.0293 µM) in the experiment on Staphylococcus aureus [6] (setting [14]). Besides, the results for the ED50 with Mus musculus [3] and in the experiment listed under Mus musculus [5] were 40 mg/kg and 44 mg/kg, respectively.
